Calls of active or inactive are those of the source. The calls are words filed in the database; no cut-off is given here.
How the values were obtained:
Assay type in all cases: cell-based
[1] = target: T1, Steryl-sulfatase (Homo sapiens) (UniProt P08842); assay: Inhibition of steroid sulfatase in human MCF7 cells assessed as conversion of [3H]E1S to [3H]E1 and [3H]E2 at 1 uM after 5 hrs by liquid scintillation counting
T1 sequence (whole entry): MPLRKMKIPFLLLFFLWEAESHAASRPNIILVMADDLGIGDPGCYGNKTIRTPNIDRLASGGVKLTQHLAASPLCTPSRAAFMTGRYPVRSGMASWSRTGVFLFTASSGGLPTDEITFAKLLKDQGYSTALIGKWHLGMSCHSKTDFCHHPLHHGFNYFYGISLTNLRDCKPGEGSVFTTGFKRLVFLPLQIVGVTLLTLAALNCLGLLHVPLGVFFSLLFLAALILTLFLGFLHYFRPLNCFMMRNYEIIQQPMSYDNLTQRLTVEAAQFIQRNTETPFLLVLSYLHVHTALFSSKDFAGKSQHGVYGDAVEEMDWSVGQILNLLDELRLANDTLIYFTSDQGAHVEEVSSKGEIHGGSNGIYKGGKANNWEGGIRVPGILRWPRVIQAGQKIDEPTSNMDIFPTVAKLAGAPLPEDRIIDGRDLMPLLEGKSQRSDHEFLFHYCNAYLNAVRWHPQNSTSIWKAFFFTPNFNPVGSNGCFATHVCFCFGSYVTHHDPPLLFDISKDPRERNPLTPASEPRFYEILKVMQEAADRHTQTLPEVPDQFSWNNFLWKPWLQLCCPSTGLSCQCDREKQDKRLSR
How it was run: (§1)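 MCF-7 homogenate (freeze–thaw five times, diluted in Tris–EDTA, centrifuged 15,000g 4 °C 15 min, supernatant adjusted to 0.2 mg/mL protein by Bradford) incubated with [3H]E1S (final 10 nM) and inhibitor at 37 °C for 5 h. Toluene extraction of [3H]E1 plus [3H]E2, liquid scintillation counting; 1 uM STX64 defined 100%; triplicate.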

[2] = target: T1, Steryl-sulfatase (Homo sapiens); assay: Inhibition of steroid sulfatase in human MCF7 cells assessed as conversion of [3H]E1S to [3H]E1 and [3H]E2 at 0.1 uM after 5 hrs by liquid scintillation counting; how it was run: as §1
[3] = target: T2, Estrogen receptor (Homo sapiens) (UniProt P03372); assay: Antagonist activity at human Gal4-fused ER-alpha expressed in HEK293 cells assessed as inhibition of 17beta-estradiol-induced effect at 3 uM by luciferase reporter gene assay
T2 sequence (whole entry): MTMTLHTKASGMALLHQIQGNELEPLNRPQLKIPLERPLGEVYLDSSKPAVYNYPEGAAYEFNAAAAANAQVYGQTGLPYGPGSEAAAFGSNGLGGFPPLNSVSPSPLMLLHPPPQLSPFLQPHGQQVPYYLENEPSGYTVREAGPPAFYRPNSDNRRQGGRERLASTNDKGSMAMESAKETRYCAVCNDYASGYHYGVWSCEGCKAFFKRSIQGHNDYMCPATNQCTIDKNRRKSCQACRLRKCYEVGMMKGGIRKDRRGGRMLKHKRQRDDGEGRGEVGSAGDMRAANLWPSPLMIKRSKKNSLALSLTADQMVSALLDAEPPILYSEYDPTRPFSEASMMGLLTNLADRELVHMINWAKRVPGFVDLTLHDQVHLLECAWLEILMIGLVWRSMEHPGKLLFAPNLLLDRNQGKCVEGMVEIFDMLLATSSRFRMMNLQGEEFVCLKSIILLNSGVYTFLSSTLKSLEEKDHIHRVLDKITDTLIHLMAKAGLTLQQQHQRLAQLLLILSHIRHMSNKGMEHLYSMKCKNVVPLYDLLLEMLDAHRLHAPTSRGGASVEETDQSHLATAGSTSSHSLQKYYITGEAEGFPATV
How it was run: (§2)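 Antagonist mode in transfected HEK293 GAL4-ER luciferase system, with cells co-treated with 0.3 nM 17beta-estradiol. Compound added 8 h post-transfection, 16–20 h treatment, luciferase normalized to beta-galactosidase, triplicate means.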

Estrogen receptor beta [4] = target: T3, Estrogen receptor beta (Homo sapiens, UniProt Q92731); assay: Antagonist activity at human Gal4-fused ER-beta expressed in HEK293 cells assessed as inhibition of 17beta-estradiol-induced effect at 3 uM by luciferase reporter gene assay; how it was run: as §2
T3 sequence (Q92731 whole entry, the tested form may be a part): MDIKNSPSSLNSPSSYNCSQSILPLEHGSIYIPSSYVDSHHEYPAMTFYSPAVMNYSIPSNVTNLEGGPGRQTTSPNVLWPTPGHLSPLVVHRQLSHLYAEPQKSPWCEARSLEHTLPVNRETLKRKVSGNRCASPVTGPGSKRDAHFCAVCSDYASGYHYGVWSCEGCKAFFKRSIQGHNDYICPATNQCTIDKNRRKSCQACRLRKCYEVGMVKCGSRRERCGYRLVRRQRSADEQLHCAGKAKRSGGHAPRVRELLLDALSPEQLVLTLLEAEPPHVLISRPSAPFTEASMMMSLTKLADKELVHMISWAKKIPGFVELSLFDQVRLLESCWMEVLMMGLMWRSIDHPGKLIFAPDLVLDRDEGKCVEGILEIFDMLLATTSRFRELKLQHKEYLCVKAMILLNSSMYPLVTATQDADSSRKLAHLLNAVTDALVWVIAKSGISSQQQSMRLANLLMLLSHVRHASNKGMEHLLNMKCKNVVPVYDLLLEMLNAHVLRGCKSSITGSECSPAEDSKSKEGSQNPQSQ

[5] = target: T2, Estrogen receptor (Homo sapiens); assay: Agonist activity at human Gal4-fused ER-alpha expressed in HEK293 cells at 10 uM by luciferase reporter gene assay relative to 17beta-estradiol
How it was run: (§3)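 Agonist mode: HEK293 cells in phenol-red-free DMEM with 5% FBS, 37 °C, 5% CO2, calcium phosphate cotransfected with GAL4-responsive MH100(UAS)x4-tk-LUC reporter, ER receptor fragment plasmid and beta-galactosidase plasmid. Compound added 8 h post-transfection, cells harvested 16–20 h later. Luciferase normalized to beta-galactosidase, triplicate means.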

Estrogen receptor beta [6] = target: T3, Estrogen receptor beta; assay: Antagonist activity at human Gal4-fused ER-beta expressed in HEK293 cells assessed as inhibition of 17beta-estradiol-induced effect by luciferase reporter gene assay
How it was run: (§4)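 With 0.3 nM 17beta-estradiol present, HEK293 cells calcium phosphate cotransfected with GAL4-responsive luciferase reporter, ER plasmid and beta-galactosidase were treated 8 h post-transfection for 16–20 h. Normalized luciferase, triplicate means; antagonism expressed as IC50 (nM).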

Estrogen receptor beta [7] = target: T3, Estrogen receptor beta; assay: Agonist activity at human Gal4-fused ER-beta expressed in HEK293 cells at 10 uM by luciferase reporter gene assay relative to 17beta-estradiol; how it was run: as §3
Estrogen receptor [8] = target: T4, Estrogen receptor (Homo sapiens, UniProt P03372); assay: Antagonist activity at human Gal4-fused ER-alpha expressed in HEK293 cells assessed as inhibition of 17beta-estradiol-induced effect by luciferase reporter gene assay; how it was run: as §4
T4 sequence (P03372 whole entry): T2 sequence (whole entry)

Estrogen receptor beta [9] = target: T3, Estrogen receptor beta; assay: Antagonist activity at human Gal4-fused ER-beta expressed in HEK293 cells assessed as inhibition of 17beta-estradiol-induced effect at 1 uM by luciferase reporter gene assay; how it was run: as §2
Steryl-sulfatase = target: T5, Steryl-sulfatase (Homo sapiens, UniProt P08842); assay: Inhibition of steroid sulfatase in human MCF7 cells assessed as conversion of [3H]E1S to [3H]E1 and [3H]E2 after 5 hrs by liquid scintillation counting; how it was run: as §1
T5 sequence (P08842 whole entry): T1 sequence (whole entry)

Estrogen receptor [10] = target: T4, Estrogen receptor; assay: Agonist activity at human Gal4-fused ER-alpha expressed in HEK293 cells by luciferase reporter gene assay
How it was run: (§5)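 GAL4-ER fusion reporter in HEK293 (phenol-red-free DMEM, 5% FBS), calcium phosphate transfection with MH100(UAS)x4-tk-LUC and beta-galactosidase control; compounds given 8 h after transfection, harvest at 16–20 h. Luciferase/beta-galactosidase ratio, triplicate means; agonism expressed as EC50 (nM).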

Estrogen receptor beta [11] = target: T3, Estrogen receptor beta; assay: Agonist activity at human Gal4-fused ER-beta expressed in HEK293 cells by luciferase reporter gene assay; how it was run: as §5

| SMILES | inhibition [1] [%] | inhibition [2] [%] | inhibition [3] | inhibition (Estrogen receptor beta [4]) | Activity [5] | Activity (Estrogen receptor beta [7]) | further results |
| --- | --- | --- | --- | --- | --- | --- | --- |
| NS(=O)(=O)Oc1ccc2c3c(c(=O)oc2c1)CCCCC3 | 100 | – | – | – | – | – | – |
| CCCC(CCC)(c1ccc(OS(N)(=O)=O)c(C)c1)c1ccc(OS(N)(=O)=O)c(C)c1 | 21.1 | < 10 | 54.9% | 43.9% | – | – | – |
| C[Si](C)(c1ccc(O)cc1)c1ccc(O)cc1 | < 10 | < 10 | 50.9% | – | 25.3% | – | IC50 (Estrogen receptor beta [6]; hek293): Not Active |
| CN(C)S(=O)(=O)Oc1ccc([Si](C)(C)c2ccc(OS(=O)(=O)N(C)C)cc2)cc1 | < 10 | < 10 | – | – | – | – | – |
| CCC[Si](CCC)(c1ccc(OS(N)(=O)=O)c(C)c1)c1ccc(OS(N)(=O)=O)c(C)c1 | 18.7 | < 10 | 87.1% | 18% | – | – | – |
| Oc1ccc(Cc2ccc(O)cc2)cc1 | – | – | 22.6% | – | – | – | IC50 (Estrogen receptor beta [6]; hek293): Not Active |
| C[Si](C)(c1ccc(OS(N)(=O)=O)cc1)c1ccc(OS(N)(=O)=O)cc1 | 81.9 | 35.8 | inactive | inactive | 10.8% | 16.7% | – |
| CC[Si](CC)(c1ccc(O)c(C)c1)c1ccc(O)c(C)c1 | – | – | – | 53.5% | – | – | IC50 (Estrogen receptor [8]): 29.7 nM |
| CCCCC(CCCC)(c1ccc(OS(N)(=O)=O)c(C)c1)c1ccc(OS(N)(=O)=O)c(C)c1 | 28 | 10.3 | 42.5% | inactive | – | – | – |
| CCC(CC)(c1ccc(OS(N)(=O)=O)cc1)c1ccc(OS(N)(=O)=O)cc1 | 29.9 | 11 | 53.2% | 49.3% | inactive | inactive | – |
| CC[Si](CC)(c1ccc(O)cc1)c1ccc(O)cc1 | – | – | – | – | 7.1% | 11.9% | IC50 (Estrogen receptor [8]): 115 nM; inhibition (Estrogen receptor beta [9]): 53% |
| CCC(CC)(c1ccc(OS(N)(=O)=O)c(C)c1)c1ccc(OS(N)(=O)=O)c(C)c1 | 25.4 | < 10 | 36.7% | 49.3% | inactive | inactive | – |
| NS(=O)(=O)Oc1ccc(Cc2ccc(OS(N)(=O)=O)cc2)cc1 | 50.1 | < 10 | – | 2.25% | – | – | IC50 (Steryl-sulfatase): 1020 nM; EC50 (Estrogen receptor [10]): Active |
| CCCCC(CCCC)(c1ccc(O)c(C)c1)c1ccc(O)c(C)c1 | – | – | – | – | – | – | EC50 (Estrogen receptor [10]): Not Active; EC50 (Estrogen receptor beta [11]): Not Active |
| CC[Si](CC)(c1ccc(OS(N)(=O)=O)c(C)c1)c1ccc(OS(N)(=O)=O)c(C)c1 | 82.6 | 22.6 | 94.8% | 47.2% | inactive | inactive | IC50 (Steryl-sulfatase): 170 nM |
| CC(C)(c1ccc(OS(N)(=O)=O)cc1)c1ccc(OS(N)(=O)=O)cc1 | < 10 | < 10 | 6.63% | 7.79% | 9.5% | inactive | – |
| CCC(CC)(c1ccc(O)c(C)c1)c1ccc(O)c(C)c1 | – | – | – | – | – | – | IC50 (Estrogen receptor [8]): 3.53 nM; EC50 (Estrogen receptor [10]): Not Active; EC50 (Estrogen receptor beta [11]): Not Active |
| Oc1ccc(Sc2ccc(O)cc2)cc1 | – | – | – | – | 37.8% | – | IC50 (Estrogen receptor beta [6]; hek293): Not Active |
| NS(=O)(=O)Oc1ccc(Sc2ccc(OS(N)(=O)=O)cc2)cc1 | 89.7 | 57.1 | – | inactive | – | 82.8% | IC50 (Steryl-sulfatase): 88 nM; EC50 (Estrogen receptor [10]): Active |
| CCC(CC)(c1ccc(O)cc1)c1ccc(O)cc1 | – | – | – | – | – | 9.3% | IC50 (Estrogen receptor [8]): 118 nM; EC50 (Estrogen receptor [10]): Not Active |
| CCC[Si](CCC)(c1ccc(O)c(C)c1)c1ccc(O)c(C)c1 | – | – | – | – | 5.6% | 4.9% | IC50 (Estrogen receptor [8]): 26.2 nM; IC50 (Estrogen receptor beta [6]; read-out: IC50): 804 nM |
| C[Si](C)(c1ccc(O)cc1)c1ccc(OS(N)(=O)=O)cc1 | 76.4 | 25.2 | – | – | – | – | – |
| CCCC[Si](CCCC)(c1ccc(OS(N)(=O)=O)c(C)c1)c1ccc(OS(N)(=O)=O)c(C)c1 | 16.4 | < 10 | 16.4% | inactive | – | – | – |
| CC(C)(c1ccc(O)cc1)c1ccc(O)cc1 [BISPHENOL A] | – | – | 36.1% | – | 28.7% | – | IC50 (Estrogen receptor beta [6]; hek293): Not Active |
| CCCC(CCC)(c1ccc(O)c(C)c1)c1ccc(O)c(C)c1 | – | – | – | – | – | 6.1% | EC50 (Estrogen receptor [10]): Not Active |
| CC[Si](CC)(c1ccc(OS(N)(=O)=O)cc1)c1ccc(OS(N)(=O)=O)cc1 | 96.4 | 62 | 100% | 62.8% | inactive | 1.1% | – |
